In ChEMBL document CHEMBL1156941, “Discovery of small molecule isozyme non-specific inhibitors of mammalian acetyl-CoA carboxylase 1 and 2” (Bioorg Med Chem Lett, 2010):

Legend:
Acetyl-CoA carboxylase 1 = Acetyl-CoA carboxylase 1 (Rattus norvegicus, UniProt P11497); assay: Inhibition of rat liver ACC1 after 7 mins by liquid scintillation counter
Acetyl-CoA carboxylase 2 = Acetyl-CoA carboxylase 2 (Homo sapiens, UniProt O00763); assay: Inhibition of human recombinant ACC2 expressed in CHO cells after 1 hr by fluorescence reader; format: cell-based
How it was run: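 Purified recombinant human ACC2, from conditioned medium captured on avidin resin and eluted with biotin, then dialyzed. Compounds in DMSO, final DMSO 1%. Run 1 h at room temperature. ADP measured by Transcreener fluorescence polarization after a further 1 h.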

[1] = Half life in rat at 1 mg/kg, iv administered with methylcellulose; format: ADME, organism-based; design: dose 1 mg/kg, route intravenous; settings: in vivo
[2] = Clearance in rat at 1 mg/kg, iv administered with methylcellulose; format: ADME, organism-based; design: dose 1 mg/kg, route intravenous; settings: in vivo
[3] = Volume of distribution at steady state in rat at 1 mg/kg, iv administered with methylcellulose; format: ADME, organism-based; design: dose 1 mg/kg, route intravenous; settings: in vivo, read-out: Vdss
[4] = Oral bioavailability in rat at 3 mg/kg administered with methylcellulose; format: ADME, organism-based; settings: in vivo
[5] = Oral bioavailability in rat at 3 mg/kg administered with lipid emulsion; format: ADME, organism-based; settings: in vivo
[6] = Oral bioavailability in rat at 3 mg/kg administered with spray-dried dispersion; format: ADME, organism-based; settings: in vivo
[7] = Half life in Beagle dog at 1 mg/kg, iv administered with 40% PEG400 and 60% glycerol; format: ADME, organism-based, Canis lupus familiaris; design: dose 1 mg/kg, route intravenous; settings: in vivo
[8] = Clearance in Beagle dog at 1 mg/kg, iv administered with 40% PEG400 and 60% glycerol; format: ADME, organism-based, Canis lupus familiaris; design: dose 1 mg/kg, route intravenous; settings: in vivo
[9] = Volume of distribution at steady state in Beagle dog at 1 mg/kg, iv administered with 40% PEG400 and 60% glycerol; format: ADME, organism-based, Canis lupus familiaris; design: dose 1 mg/kg, route intravenous; settings: in vivo, read-out: Vdss
[10] = Cmax in rat at 5 mg/kg, po; format: ADME, organism-based; design: dose 5 mg/kg, route oral; settings: in vivo
How it was run: (§1)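 Rat pharmacokinetics. Intravenous dose 1 mg/kg, giving CL in mL/min/kg and Vdss in L/kg. Oral dose 5 mg/kg, giving Cmax in ng/mL, %F and t1/2 in h.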

[11] = Clearance in rat at 1 mg/kg, iv; format: ADME, organism-based; design: dose 1 mg/kg, route intravenous; settings: in vivo; how it was run: as §1
[12] = Volume of distribution at steady state in rat at 1 mg/kg, iv; format: ADME, organism-based; design: dose 1 mg/kg, route intravenous; settings: in vivo, read-out: Vdss; how it was run: as §1
[13] = Oral bioavailability in rat at 5 mg/kg; format: ADME, organism-based; settings: in vivo; how it was run: as §1
[14] = Half life in rat at 5 mg/kg, po; format: ADME, organism-based; design: dose 5 mg/kg, route oral; settings: in vivo; how it was run: as §1

Acetyl-CoA carboxylase 2, sequence (O00763 whole entry): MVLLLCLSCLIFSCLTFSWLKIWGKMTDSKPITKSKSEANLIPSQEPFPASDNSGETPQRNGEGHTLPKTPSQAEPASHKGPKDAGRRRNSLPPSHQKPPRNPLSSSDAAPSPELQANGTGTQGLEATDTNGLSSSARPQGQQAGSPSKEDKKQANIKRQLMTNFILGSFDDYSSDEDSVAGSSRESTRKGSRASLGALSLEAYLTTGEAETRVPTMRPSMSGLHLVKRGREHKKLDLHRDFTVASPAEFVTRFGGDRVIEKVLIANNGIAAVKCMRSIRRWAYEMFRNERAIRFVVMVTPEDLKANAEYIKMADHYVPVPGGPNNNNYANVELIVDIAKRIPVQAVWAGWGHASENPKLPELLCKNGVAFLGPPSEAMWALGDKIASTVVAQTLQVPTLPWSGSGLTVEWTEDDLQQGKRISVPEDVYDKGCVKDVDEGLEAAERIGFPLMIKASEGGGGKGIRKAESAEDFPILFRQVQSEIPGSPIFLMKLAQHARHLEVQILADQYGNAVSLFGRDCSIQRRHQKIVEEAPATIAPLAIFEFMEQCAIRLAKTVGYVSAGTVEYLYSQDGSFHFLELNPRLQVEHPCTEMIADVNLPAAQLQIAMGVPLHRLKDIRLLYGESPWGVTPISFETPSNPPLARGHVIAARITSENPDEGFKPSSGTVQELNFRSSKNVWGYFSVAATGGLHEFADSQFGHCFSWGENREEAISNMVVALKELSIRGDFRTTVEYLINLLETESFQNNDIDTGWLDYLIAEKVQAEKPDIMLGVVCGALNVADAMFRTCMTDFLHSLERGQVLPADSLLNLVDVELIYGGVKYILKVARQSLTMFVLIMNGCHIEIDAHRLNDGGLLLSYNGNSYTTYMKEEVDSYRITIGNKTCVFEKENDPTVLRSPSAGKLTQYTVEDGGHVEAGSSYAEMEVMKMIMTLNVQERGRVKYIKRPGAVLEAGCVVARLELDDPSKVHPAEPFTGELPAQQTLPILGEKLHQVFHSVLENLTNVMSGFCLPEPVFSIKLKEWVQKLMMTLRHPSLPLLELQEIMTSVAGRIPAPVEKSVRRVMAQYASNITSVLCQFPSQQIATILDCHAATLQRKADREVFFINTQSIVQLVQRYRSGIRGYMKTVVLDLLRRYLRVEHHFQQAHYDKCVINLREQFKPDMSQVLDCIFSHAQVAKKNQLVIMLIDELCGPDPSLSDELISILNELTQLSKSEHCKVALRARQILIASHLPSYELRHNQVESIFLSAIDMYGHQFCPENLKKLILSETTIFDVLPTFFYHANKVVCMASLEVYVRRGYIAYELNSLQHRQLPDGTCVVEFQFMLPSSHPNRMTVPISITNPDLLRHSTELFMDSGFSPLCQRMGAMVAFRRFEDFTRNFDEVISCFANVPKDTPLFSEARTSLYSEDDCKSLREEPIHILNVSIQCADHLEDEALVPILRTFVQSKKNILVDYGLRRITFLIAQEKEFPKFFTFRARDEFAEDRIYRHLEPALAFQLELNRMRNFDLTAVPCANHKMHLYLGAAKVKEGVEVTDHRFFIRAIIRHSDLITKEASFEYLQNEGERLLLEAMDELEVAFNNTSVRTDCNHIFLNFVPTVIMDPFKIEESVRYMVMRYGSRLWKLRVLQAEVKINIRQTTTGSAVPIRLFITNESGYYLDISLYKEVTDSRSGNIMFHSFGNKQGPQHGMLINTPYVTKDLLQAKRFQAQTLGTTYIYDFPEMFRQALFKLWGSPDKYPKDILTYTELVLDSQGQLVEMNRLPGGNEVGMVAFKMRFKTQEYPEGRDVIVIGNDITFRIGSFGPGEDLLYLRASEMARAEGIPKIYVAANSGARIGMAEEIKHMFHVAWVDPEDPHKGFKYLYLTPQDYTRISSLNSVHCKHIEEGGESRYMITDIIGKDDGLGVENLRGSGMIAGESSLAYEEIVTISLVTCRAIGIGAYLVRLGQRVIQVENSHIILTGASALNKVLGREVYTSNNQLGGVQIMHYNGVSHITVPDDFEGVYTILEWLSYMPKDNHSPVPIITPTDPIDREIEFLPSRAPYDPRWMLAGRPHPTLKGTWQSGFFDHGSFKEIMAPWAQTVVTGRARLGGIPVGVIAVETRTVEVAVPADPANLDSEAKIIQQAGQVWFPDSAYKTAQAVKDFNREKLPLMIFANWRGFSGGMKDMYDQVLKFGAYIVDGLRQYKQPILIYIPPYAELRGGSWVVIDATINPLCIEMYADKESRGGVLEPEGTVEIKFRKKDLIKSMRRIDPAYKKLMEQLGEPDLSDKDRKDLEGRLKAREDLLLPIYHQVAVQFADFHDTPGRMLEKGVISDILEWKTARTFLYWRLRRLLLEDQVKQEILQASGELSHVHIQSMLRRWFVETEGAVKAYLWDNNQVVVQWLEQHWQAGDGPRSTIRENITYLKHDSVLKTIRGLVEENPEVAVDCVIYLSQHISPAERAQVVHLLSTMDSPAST

| IC50 (Acetyl-CoA carboxylase 1) [nM] | IC50 (Acetyl-CoA carboxylase 2) [nM] | other results | Compound |
| --- | --- | --- | --- |
| 26 | 19 | – | COc1cccc2c1C(=O)CC1(CCN(C(=O)c3ccc4nc(-c5cccnc5)[nH]c4c3)CC1)O2 |
| 19 | – | – | COc1cccc2c1C(=O)CC1(CCN(C(=O)c3ccc4nc(-c5ccn(C)n5)[nH]c4c3)CC1)O2 |
| 34 | 48 | – | COc1nc(C)cc2c1C(=O)CC1(CCN(C(=O)c3cc(C)c4[nH]ncc4c3)CC1)O2 |
| 12 | 20 | half-life [1]: 1.4 h; clearance [2]: 31 mL/min/kg; Vd [3]: 3.3 L/kg; bioavailability [4]: 32%; bioavailability [5]: 8%; bioavailability [6]: 52%; half-life [7]: 6.1 h; clearance [8]: 3.6 mL/min/kg; Vd [9]: 1.6 L/kg | Cc1n[nH]c2c(C)cc(C(=O)N3CCC4(CC3)CC(=O)c3c(ccnc3OC(C)C)O4)cc12 |
| – | 2130 | – | O=C1CC2(CCN(C(=O)c3cccc4cn[nH]c34)CC2)Oc2ccc(Cl)cc21 |
| – | > 1000 | – | Cc1cc(C)c2c(c1)C(=O)CC1(CCN(C(=O)c3cccc4cn[nH]c34)CC1)O2 |
| 35 | 16 | – | COc1cccc2c1C(=O)CC1(CCN(C(=O)c3ccc4[nH]c(C(N)=O)nc4c3)CC1)O2 |
| 3010 | – | Cmax [10]: 91.5 ng/mL; clearance [11]: 34.1 mL/min/kg; Vd [12]: 2.8 L/kg; bioavailability [13]: 7%; half-life [14]: 1.8 h | Cc1ccc2cc(CC3CCN(C(=O)c4cccc(-c5cc[nH]n5)c4)CC3)ccc2n1 |
| 1350 | – | – | Cc1cc(C(=O)N2CCC3(CC2)CC(=O)c2nc(N)ccc2O3)cc2cn[nH]c12 |
| 8910 | – | – | Cc1ccc2cc(CC3CCN(C(=O)c4ccnc5ccccc45)CC3)ccc2n1 |
| 102 | 151 | – | CCc1cc(C(=O)N2CCC3(CC2)CC(=O)c2c(OC)cccc2O3)cc2cn[nH]c12 |
| 975 | – | – | Cn1cc(-c2cc3c(cn2)OC2(CCN(C(=O)c4ccc5nc(-c6ccn(C)n6)[nH]c5c4)CC2)CC3=O)cn1 |
| 104 | 6.5 | – | COc1cccc2c1C(=O)CC1(CCN(C(=O)c3cc(C)c4[nH]ncc4c3)CC1)O2 |
| 24.6 | – | – | Cc1cc(C(=O)N2CCC3(CC2)CC(=O)c2cc(-c4cnn(C)c4)ncc2O3)cc2cn[nH]c12 |
| 61 | – | – | CCOc1nccc2c1C(=O)CC1(CCN(C(=O)c3cc(C)c4[nH]ncc4c3)CC1)O2 |
| 22 | 48 | – | Cc1cc2c(cc1C)C(=O)CC1(CCN(C(=O)c3cc(C)c4[nH]ncc4c3)CC1)O2 |
| – | 400 | – | Cc1cc2c(cc1C)C(=O)CC1(CCN(C(=O)c3cccc4cn[nH]c34)CC1)O2 |
| 42 | 11 | – | COc1cccc2c1C(=O)CC1(CCN(C(=O)c3cc(C)c4[nH]nc(C)c4c3)CC1)O2 |
| 43 | 11 | – | CNC(=O)c1cc2cc(C(=O)N3CCC4(CC3)CC(=O)c3c(OC)cccc3O4)ccc2[nH]1 |
| 60 | 51 | – | COc1cccc2c1C(=O)CC1(CCN(C(=O)c3ccc4nc(-c5ccncc5)[nH]c4c3)CC1)O2 |
| 16 | 16 | – | COc1cccc2c1C(=O)CC1(CCN(C(=O)c3ccc4nc(-c5ccccc5)[nH]c4c3)CC1)O2 |
| – | > 1000 | – | COc1cccc2c1C(=O)CC1(CCN(C(=O)c3cccc4cn[nH]c34)CC1)O2 |
| 220 | 164 | – | COc1cccc2c1C(=O)CC1(CCN(C(=O)c3ccc4c(C)n[nH]c4c3)CC1)O2 |
| 766 | 640 | – | Cc1n[nH]c2ccc(C(=O)N3CCC4(CC3)CC(=O)c3ncccc3O4)cc12 |

| IC50 (Acetyl-CoA carboxylase 1) [nM] | IC50 (Acetyl-CoA carboxylase 2) [nM] | other results | Compound |
| --- | --- | --- | --- |
| 249 | 363 | – | Cc1n[nH]c2c(C)cc(C(=O)N3CCC4(CC3)CC(=O)c3ncccc3O4)cc12 |
| 86 | – | – | COc1nccc2c1C(=O)CC1(CCN(C(=O)c3cc(C)c4[nH]ncc4c3)CC1)O2 |
| 216 | 111 | – | COc1cccc2c1C(=O)CC1(CCN(C(=O)c3ccc4nc[nH]c4c3)CC1)O2 |
| 2970 | 505 | – | COc1cccc2c1C(=O)CC1(CCN(C(=O)c3ccc4nn[nH]c4c3)CC1)O2 |
| 366 | – | – | Cc1ccc2c(n1)C(=O)CC1(CCN(C(=O)c3cc(C)c4[nH]ncc4c3)CC1)O2 |
| 26 | 12 | – | COc1cccc2c1C(=O)CC1(CCN(C(=O)c3ccc4[nH]c(-c5ccccn5)nc4c3)CC1)O2 |
| 172 | 126 | – | COc1cccc2c1C(=O)CC1(CCN(C(=O)c3cc(C)c4nc[nH]c4c3)CC1)O2 |
| 65 | 16 | – | COc1cccc2c1C(=O)CC1(CCN(C(=O)c3cc(C)c4[nH]c(C(N)=O)cc4c3)CC1)O2 |
| 154 | – | – | Cc1cc(C(=O)N2CCC3(CC2)CC(=O)c2ncccc2O3)cc2cn[nH]c12 |
| 13 | 6.4 | – | Cc1noc(C)c1-c1ccc2c(c1)C(=O)CC1(CCN(C(=O)c3cc(C)c4[nH]ncc4c3)CC1)O2 |
| 19 | 30 | – | Cc1nc(-c2ccc3c(c2)C(=O)CC2(CCN(C(=O)c4cc(C)c5[nH]ncc5c4)CC2)O3)co1 |
| 101 | – | – | COc1cccc2c1C(=O)CC1(CCN(C(=O)c3ccc4nc(-c5ccnnc5)[nH]c4c3)CC1)O2 |
| 31 | 6.1 | – | Cc1cc(C(=O)N2CCC3(CC2)CC(=O)c2cc(-c4ccn(C)n4)ccc2O3)cc2cn[nH]c12 |
| 18 | 4.5 | – | Cc1cc(C(=O)N2CCC3(CC2)CC(=O)c2cc(-c4cc[nH]n4)ccc2O3)cc2cn[nH]c12 |
| 7.4 | – | – | Cc1cc(C(=O)N2CCC3(CC2)CC(=O)c2cc(-c4cn[nH]c4)ccc2O3)cc2cn[nH]c12 |
| 3380 | – | Cmax [10]: 617 ng/mL; clearance [11]: 44.3 mL/min/kg; Vd [12]: 2.4 L/kg; bioavailability [13]: 45%; half-life [14]: 1.7 h | Cc1ccc2cc(CC3CCN(C(=O)c4cccc5cn[nH]c45)CC3)ccc2n1 |
| 663 | > 1000 | – | COc1cccc2c1C(=O)CC1(CCN(C(=O)c3ccc4[nH]c(C)nc4c3)CC1)O2 |
| 182 | – | – | COc1cc2c(cn1)OC1(CCN(C(=O)c3cc(C)c4[nH]ncc4c3)CC1)CC2=O |
| 18 | 7.6 | – | Cc1cc(-c2ccc3c(c2)C(=O)CC2(CCN(C(=O)c4cc(C)c5[nH]ncc5c4)CC2)O3)n[nH]1 |
| 30 | 4.5 | – | Cc1cc(C(=O)N2CCC3(CC2)CC(=O)c2c(ccnc2OC(C)C)O3)cc2cn[nH]c12 |
| 1270 | – | – | Cc1ccc2cc(CC3CCN(C(=O)c4cccc(-c5cn[nH]c5)c4)CC3)ccc2n1 |
| 23 | 98 | – | Cc1cc(C(=O)N2CCC3(CC2)CC(=O)c2c(ccnc2OCC(C)C)O3)cc2cn[nH]c12 |
| 7.5 | – | – | Cc1cc(C(=O)N2CCC3(CC2)CC(=O)c2cc(-c4cnn(C)c4)ccc2O3)cc2cn[nH]c12 |
| 17 | 39 | – | Cc1ncc(-c2ccc3c(c2)C(=O)CC2(CCN(C(=O)c4cc(C)c5[nH]ncc5c4)CC2)O3)o1 |
